Experimental data pooled from the literature.
Compare with care: the assays were run in different laboratories.
Target: ALK tyrosine kinase receptor (ALK, Homo sapiens, UniProt Q9UM73)

Structure (SMILES) | assay | conditions | IC50 [µM]
CC(C)(C)n1nc(-c2ccc3nc(OC4CC4)ccc3c2)c(C(N)=O)c1N | cell-free assay | – | > 10
Cc1cc(-c2cccc(Cl)c2)n[nH]1 | enzyme activity, inhibitor, TR-FRET | – | 66
COc1cccc(Nc2cnc3[nH]c4ccc(CCc5ccccc5)cc4c3c2)c1 | enzyme activity, inhibitor, ELISA | – | > 10
Cc1cc(-c2ccnc(C#N)c2)n[nH]1 | enzyme activity, inhibitor, TR-FRET | – | 130
CCn1ncc2c1-c1cnc(N)c(c1)O[C@H](C)c1cc(F)ccc1-c1nn(C)nc1C2 | enzyme activity, inhibitor, radiometric | – | 0.0011
Clc1cnc2[nH]c3ccc(-c4ccc(N5CCOCC5)cn4)cc3c2c1 | enzyme activity, inhibitor, ELISA | – | > 10
CC(C)(C)n1nc(-c2cnc3cc(OC4CC4)ccc3c2)c(C(N)=O)c1N | cell-free assay | – | > 10
C=CC(=O)Nc1cc(Nc2nccc(Nc3cc(Cl)c(F)cc3C(C)(C)O)n2)c(OC)cc1N1CC[C@@H](N(C)C)C1 | enzyme activity, inhibitor | with preincubation | 1.17
Cc1cc(-c2cc(C#N)ccc2O[C@@H]2C[C@@H]2c2ccc(F)cc2F)n[nH]1 | enzyme activity, inhibitor, TR-FRET | – | 1.3
O=[N+]([O-])c1cccc(-c2cnc3[nH]c4ccccc4c3c2)c1 | enzyme activity, inhibitor, ELISA | – | > 10
Cc1cc(Nc2cc(CN3CCOCC3)c3nc(C)c(Cc4ccc(Cl)cc4F)n3n2)n[nH]1 | enzyme activity, inhibitor, TR-FRET | – | 0.138
COc1ccc2c(Oc3ccc4c(C(=O)Nc5ccccc5N)cccc4c3)ccnc2c1 | enzyme activity, inhibitor | – | > 0.5
c1ccc(CCc2ccc3[nH]c4ncc(-c5ccc6c(c5)OCO6)cc4c3c2)cc1 | enzyme activity, inhibitor, ELISA | – | > 10
Cc1cc(-c2cccc(C#N)c2)n[nH]1 | enzyme activity, inhibitor, TR-FRET | – | 51
